Assay results published in ChEMBL document CHEMBL3108746, “Novel symmetrical ureas as modulators of protein arginine methyl transferases” (Bioorg Med Chem, 2013).
Calls of active or inactive are those of the source. The rule behind the calls is not given here.

Legend:
LAPC4 = assay: Cytotoxicity against human LAPC4 cells after 7 days by Alamar blue staining method; assay type: functional, cell-based; conditions: for IC50: LAPC4, 168 h
Procedure, shortened: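 LAPC-4 cells seeded at 4000 cells/well in medium with 2 mM L-glutamine. After 1 day, treated with 1 nM R1881 plus a range of compound concentrations. Cell number read 7 days later by Alamar Blue staining on a luminometer.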

[1] = molecular target: Protein arginine N-methyltransferase 5 (Homo sapiens) (UniProt O14744); assay: Residual activity of recombinant human PRMT5 expressed in Sf9 cells using histone H4 peptide as substrate at 100 uM by chemiluminescence assay
Sequence of Protein arginine N-methyltransferase 5 (Homo sapiens) (O14744 whole entry): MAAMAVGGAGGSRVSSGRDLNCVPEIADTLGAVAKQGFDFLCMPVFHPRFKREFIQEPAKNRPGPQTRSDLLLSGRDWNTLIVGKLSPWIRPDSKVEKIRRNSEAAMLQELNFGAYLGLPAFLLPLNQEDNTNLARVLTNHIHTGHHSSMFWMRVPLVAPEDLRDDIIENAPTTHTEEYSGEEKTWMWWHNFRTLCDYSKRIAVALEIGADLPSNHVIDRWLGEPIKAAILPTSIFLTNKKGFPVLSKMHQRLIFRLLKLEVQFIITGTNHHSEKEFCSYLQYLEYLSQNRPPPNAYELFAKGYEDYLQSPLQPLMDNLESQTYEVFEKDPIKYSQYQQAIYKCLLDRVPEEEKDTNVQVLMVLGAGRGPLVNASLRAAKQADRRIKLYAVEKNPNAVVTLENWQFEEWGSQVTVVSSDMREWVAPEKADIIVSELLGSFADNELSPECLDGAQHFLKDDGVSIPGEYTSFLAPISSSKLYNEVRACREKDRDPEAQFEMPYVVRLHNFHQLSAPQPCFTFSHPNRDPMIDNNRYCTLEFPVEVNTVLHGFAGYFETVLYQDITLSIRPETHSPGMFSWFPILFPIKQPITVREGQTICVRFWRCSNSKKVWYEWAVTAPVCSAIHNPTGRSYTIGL

VCaP [2] = assay: Cytotoxicity against human VCaP cells after 7 days by Alamar blue staining method; assay type: functional, cell-based
Procedure, shortened: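 VCaP cells seeded at 16,000 cells/well in phenol-red DMEM with 10% cFCS. After 1 day, treated with 0.1 nM R1881 plus a range of compound concentrations. Cell number read 7 days later by Alamar Blue staining on a luminometer.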

[3] = molecular target: T1, Protein arginine N-methyltransferase 1 (Homo sapiens, UniProt Q99873); assay: Inhibition of recombinant human PRMT1 expressed in Escherichia coli using histone H4 peptide as substrate by chemiluminescence assay
Target sequence in this assay (Q99873 whole entry): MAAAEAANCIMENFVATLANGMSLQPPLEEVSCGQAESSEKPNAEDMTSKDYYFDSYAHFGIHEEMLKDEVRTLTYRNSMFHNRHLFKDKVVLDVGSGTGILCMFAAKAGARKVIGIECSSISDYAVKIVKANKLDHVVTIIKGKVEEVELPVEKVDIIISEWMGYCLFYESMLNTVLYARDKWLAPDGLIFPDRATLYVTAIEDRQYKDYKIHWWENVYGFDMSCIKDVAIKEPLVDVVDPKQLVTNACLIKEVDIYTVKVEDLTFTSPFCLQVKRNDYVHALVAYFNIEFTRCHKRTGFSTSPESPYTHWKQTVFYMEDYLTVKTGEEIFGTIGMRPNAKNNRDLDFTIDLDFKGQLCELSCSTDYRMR

VCaP [4] = assay: Inhibition of PRMT1 gene expression in androgen-stimulated human VCaP cells by RT-PCR analysis; assay type: functional, cell-based
Procedure, shortened: (§1)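 VCaP cells treated with androgen alone or with increasing compound concentrations. Transcript levels measured by real-time PCR with gene-specific fluorogenic probes and normalized to human cyclophilin A. Values are means of independent triplicates.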

[5] = molecular target: T1, Protein arginine N-methyltransferase 1; assay: Inhibition of PRMT1-mediated KLK2 gene expression in R1881-stimulated human VCaP cells at 1.56 to 100 uM by RT-PCR analysis; assay type: cell-based; procedure, shortened: as §1
Target sequence in this assay (Q99873 whole entry, looked up): as the sequence (Q99873 whole entry) above

[6] = molecular target: T1, Protein arginine N-methyltransferase 1; assay: Inhibition of PRMT1-mediated TMPRSS2 gene expression in R1881-stimulated human VCaP cells by RT-PCR analysis; assay type: cell-based; procedure, shortened: as §1
Target sequence in this assay (Q99873 whole entry, looked up): as the sequence (Q99873 whole entry) above

[7] = molecular target: T1, Protein arginine N-methyltransferase 1; assay: Inhibition of PRMT1-mediated FKBP5 gene expression in R1881-stimulated human VCaP cells by RT-PCR analysis; assay type: cell-based; procedure, shortened: as §1
Target sequence in this assay (Q99873 whole entry, looked up): as the sequence (Q99873 whole entry) above

VCaP [8] = assay: Inhibition of AR gene expression in R1881-stimulated human VCaP cells at 1.56 to 100 uM by RT-PCR analysis; assay type: functional, cell-based; procedure, shortened: as §1
[9] = molecular target: Protein arginine N-methyltransferase 5 (Homo sapiens) (UniProt O14744); assay: Inhibition of recombinant human PRMT5 expressed in Sf9 cells using histone H4 peptide as substrate by chemiluminescence assay
Procedure, shortened: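 Purified recombinant human PRMT5 (Sf9-expressed) incubated 1 h with S-adenosylmethionine in 1× TBS pH 8.0 with 0.05% Tween20, on wells precoated with histone H4 peptide. Compounds came from 25 mM DMSO stocks diluted in water. Detection used a primary antibody to symmetric-dimethyl R3 of H4 (1 h), then HRP secondary and chemiluminescence. Mean of duplicates with SD.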

| SMILES | residual activity [1] [%] | Activity (VCaP [2]) | Activity (LAPC4) | also measured |
| --- | --- | --- | --- | --- |
| O=C(Nc1ccc2ccc(S(=O)(=O)Nc3ccc4c(c3)OCCO4)cc2c1)Nc1ccc2ccc(S(=O)(=O)Nc3ccc4c(c3)OCCO4)cc2c1 | 71.8 |  |  | IC50 (LAPC4): 1.5 µM |
| O=C(O)/C=C/c1cccc(N2CCCN(c3cccc(/C=C/C(=O)O)n3)C2=O)n1 | 48.7 | inactive | inactive |  |
| O=C(Nc1ccc2ccc(S(=O)(=O)Nc3ccc(Oc4ccccc4)cc3)cc2c1)Nc1ccc2ccc(S(=O)(=O)Nc3ccc(Oc4ccccc4)cc3)cc2c1 | 38.5 |  |  | IC50 (LAPC4): 8.6 µM |
| O=C(Nc1ccc2c(O)cc(S(=O)(=O)O)cc2c1)Nc1ccc2c(O)cc(S(=O)(=O)O)cc2c1 |  | inactive | inactive |  |
| O=C(O)CCCCCNC(=O)NCCCCCC(=O)O | 46.2 | inactive | inactive | inhibition (VCaP [4]): inactive; inhibition [5]: inactive; inhibition [6]: Dose-dependent effect; inhibition [7]: Dose-dependent effect; inhibition (VCaP [8]): inactive; IC50 [3]: 6.1 µM |
| O=C(NCc1cccc(C(=O)O)c1)NCc1cccc(C(=O)O)c1 | 56.4 | inactive | inactive |  |
| O=C(O)/C=C/c1ccc(N2CCN(c3ccc(/C=C/C(=O)O)cc3)C2=O)cc1 | 35.9 | inactive | inactive |  |

More lines, main results first:

| residual activity [1] [%] | SMILES | Activity (VCaP [2]) | Activity (LAPC4) | also measured |
| --- | --- | --- | --- | --- |
| 46.2 | COc1ccc2c3c(cccc13)C(=O)N(C)C2=O | inactive | inactive | IC50 [3]: 16.3 µM |
| 92.3 | O=C(O)/C=C/c1cccc(NC(=O)Nc2cccc(/C=C/C(=O)O)c2)c1 | inactive | inactive |  |
| 61.5 | O=C(O)/C=C/c1cccc(N2CCN(c3cccc(/C=C/C(=O)O)c3)C2=O)c1 | inactive | inactive |  |
| 56.4 | O=C(O)/C=C/c1ccc(N2CCCN(c3ccc(/C=C/C(=O)O)cc3)C2=O)cc1 | inactive | inactive |  |
| 15.4 | O=C(NCCc1cccc(C(=O)O)c1)NCCc1cccc(C(=O)O)c1 | inactive | inactive | inhibition [9]: Active |
| 10.3 | O=C(O)/C=C/c1cccc(N2CCN(c3cccc(/C=C/C(=O)O)n3)C2=O)n1 | inactive | inactive | inhibition [9]: Active |
| 74.4 | O=C(O)/C=C/c1cccc(N2CCCN(c3cccc(/C=C/C(=O)O)c3)C2=O)c1 | inactive | inactive |  |
